From ChEMBL document CHEMBL1152334, “Quassinoid inhibition of AP-1 function does not correlate with cytotoxicity or protein synthesis inhibition” (J Nat Prod, 2009) come the findings set out here.

Calls of active or inactive are those of the source. The calls are words filed in the database; no cut-off is given here.

The nature of assay [1]: Growth inhibition of human NCI60 cells. The format is functional. The following applies: Homo sapiens, NCI60.
The nature of assay [2]: Inhibition of protein synthesis in cell-free extract of mouse Krebs2 cells by SDS-PAGE. The format is functional.
For assay [3], the system named is HeLa. Briefly: Inhibition of protein synthesis in human HeLa cells assessed as [35S]methionine incorporation into protein treated for 45 mins before [35S]methionine addition by Whatman paper analysis. The format is functional, cell-based.
The subject of assay [4] is HEK293. Briefly: Inhibition of TPA-induced NF-kappaB transfected in HEK293 cells at 0.1 to 10 uM treated 1 hr before TPA stimulation measured after 18 hrs by luciferase reporter gene assay. The format is cell-based. In short, it runs like this: (§1)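 HEK293 cells were grown in DMEM with 10% FBS at 37 °C and 5% CO2. They were transiently transfected with a luciferase reporter (0.1 µg/well); reporters were AP-1 (four TRE consensus copies from GCN4), NF-κB (five responsive-element copies) or SRE. After 24 h, medium went to DMEM with 0.2% FBS. Cells were pretreated 1 h with compound or DMSO, then given TPA 10 ng/mL for 18 h. Firefly luciferase was read from passive-lysis lysates, TPA alone = 100%, in quadruplicate.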
On the technique in general: Reporter assays use an easily measured gene product as a stand-in for the process of interest.

Assay [5] concerns the target Transcription factor Jun (Homo sapiens) (UniProt P05412). The assay is described as follows: Inhibition of TPA-induced AP1 transfected in HEK293 cells assessed as inhibition of […] reporter activity at 0.1 to 10 uM treated 1 hr before TPA stimulation measured after 18 hrs by luciferase reporter gene assay. The format is cell-based. In short, it runs like this: as §1

Assay [6] concerns Nucleic Acid. Briefly: Inhibition of TPA-induced SRE transfected in HEK293 cells at 0.1 to 10 uM treated 1 hr before TPA stimulation measured after 18 hrs by luciferase reporter gene assay. The format is cell-based. In short, it runs like this: as §1

Chain of Transcription factor Jun (Homo sapiens) (P05412 whole entry): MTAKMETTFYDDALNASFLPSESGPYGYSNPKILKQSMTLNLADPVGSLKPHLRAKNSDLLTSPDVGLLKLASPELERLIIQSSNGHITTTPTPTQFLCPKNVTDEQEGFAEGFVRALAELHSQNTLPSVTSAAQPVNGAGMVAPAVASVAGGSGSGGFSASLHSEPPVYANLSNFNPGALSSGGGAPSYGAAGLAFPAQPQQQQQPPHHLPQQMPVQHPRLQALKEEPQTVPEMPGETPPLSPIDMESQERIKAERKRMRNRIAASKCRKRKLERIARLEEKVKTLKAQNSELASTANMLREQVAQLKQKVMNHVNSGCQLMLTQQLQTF

As usually defined, the GI50 is the concentration at which growth is held to half of that of the control. Lower therefore signals greater sensitivity of the cells. In general, IC50 refers to the concentration needed to halve the response being measured. In assay [1], `C=C1[C@@H](O)[C@@]2(O)OC[C@@]34[C@H]1[C@@H](OC(=O)C/C=C/CCCCCCCC)C(=O)O[C@@H]3C[C@H]1C(C)=CC(=O)[C@@H](O)[C@]1(C)[C@@H]24` returned a concentration for 50% growth inhibition (GI50) of 24 nM. For the same molecule, the IC50 in assay [2] is below 10000 nM; in assay [3], above 2000 nM.
As for `COC(=O)[C@@]12OC[C@]34[C@H]([C@@H](O)[C@@H]1O)[C@@]1(C)CC(=O)C(O)=C(C)[C@@H]1C[C@H]3OC(=O)[C@H](OC(=O)/C=C(\C)C(C)C)[C@@H]24` [BRUCEANTIN], the GI50 in assay [1] worked out at 5 nM. Besides, the IC50 in assay [2] amounted to 410 nM; in assay [3], 51 nM.
`COC(=O)[C@]12OC[C@]34[C@H]([C@@H](O)[C@@H]1O)[C@@]1(C)CC(=O)C(O)=C(C)[C@@H]1C[C@H]3OC(=O)[C@H](OC(=O)C=C(C)C)[C@@H]24` [BRUSATOL] returned a GI50 in assay [1] of 260 nM. Besides, the half-inhibitory concentration (IC50) in assay [2] was 230 nM; in assay [3] it was below 1000 nM. Besides, the inhibition entry in assay [4], in assay [5] and in assay [6] was “inactive” throughout.
Take `CC1=C[C@H](O)[C@@H](O)[C@]2(C)[C@H]3[C@@]4(O)OC[C@]35[C@H]([C@@H](C)[C@H]4O)[C@@H](O)C(=O)O[C@@H]5C[C@@H]12` [GLAUCARUBOL]: the GI50 in assay [1] was 41000 nM. Further, the results for the IC50 in assay [2] and in assay [3] were above 30000 nM and above 2000 nM, respectively.
`C/C=C(\C)C(=O)O[C@@H]1[C@H]2C(C)=CC(=O)[C@@H](O)[C@]2(C)[C@H]2[C@@]3(O)OC[C@]24[C@H]([C@@H](C)[C@H]3O)[C@@H](OC(C)=O)C(=O)O[C@H]14` [HANNOAENONE]: the GI50 in assay [1] stood at 40 nM. That is a double-digit nanomolar value.
The same measure, in the same setting: under `CC(=O)O[C@H]1C(=O)O[C@@H]2C[C@H]3C(C)=CC(=O)[C@@H](O)[C@]3(C)[C@H]3[C@]4(O)OC[C@]32[C@@H]1[C@@H](C)[C@H]4O` [HOLACANTHONE] stands 30 nM.
The same measure, in the same setting: under `COC(=O)[C@]12OC[C@]34[C@H]([C@@H](O)[C@@H]1O)[C@@]1(C)[C@H](O)C(=O)C=C(C)[C@@H]1C[C@H]3OC(=O)[C@H](OC(=O)CC(C)C)[C@@H]24` [ISOBRUCEIN A] stands 17 nM; under `COC(=O)[C@@]12OC[C@]34[C@H]([C@@H](O)[C@@H]1O)[C@@]1(C)[C@H](O)C(=O)C=C(C)[C@@H]1C[C@H]3OC(=O)[C@H](OC(C)=O)[C@@H]24` [ISOBRUCEIN B], 100 nM.
On the same count and under the same terms, under `CC[C@@](O)(CC(=O)O[C@@H]1C(=O)O[C@@H]2C[C@@H]3C(C)=CC(=O)[C@H](O)[C@]3(C)[C@H]3[C@]4(O)OC[C@]32[C@@H]1[C@@H](C)[C@H]4O)C(C)C` [PENINSULARINONE] stands 1 nM.
As for `COC1=C[C@@H](C)[C@@H]2C[C@H]3OC(=O)C[C@H]4C(C)=C(OC)C(=O)[C@H]([C@@]2(C)C1=O)[C@@]34C` [QUASSIN], the figures for the half-inhibitory concentration (IC50) in assay [2] and in assay [3] were above 30000 nM and above 2000 nM, respectively. In addition, the inhibition entry in assay [4], in assay [5] and in assay [6] was “inactive” each time.
On to `COC(=O)[C@]12OC[C@]34[C@H]([C@@H](O)[C@@H]1O)[C@@]1(C)C=C5OC(=O)C=C5[C@@H](C)[C@@H]1C[C@H]3OC(=O)[C@H](OC(C)=O)[C@@H]24` [SERGEOLIDE], for which, in assay [1], growth was halved (GI50) at 3.8 nM. Moreover, the IC50 was 70 nM in assay [2] and below 1000 nM in assay [3].
As for `CC[C@@H](C)C(=O)O[C@H]1C(=O)O[C@@H]2C[C@H]3C(C)=CC(=O)[C@@H](O)[C@]3(C)[C@H]3[C@@H](O)[C@H](O)[C@]4(C)OC[C@]32[C@@H]14` [SIMALIKALACTONE D], it took 39 nM to inhibit growth in assay [1] by half (GI50).
